Source: publication PMC6445238 (Drug Design, Development and Therapy, 2019)

Assay: MAD study, safety and tolerability
Type: in vivo, human
Conditions: N=6
Procedure, shortened: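 MAD cohorts were 6 active and 2 placebo healthy males, dosed once daily for 7 days, confined day −1 to day 8, with follow-up on day 14. Safety was monitored by vital signs, clinical labs, 12-lead ECG, physical exams, and AEs reported by subjects or observed by investigators. AEs were coded with MedDRA 19.1. Counts are given as subjects with AEs, % of the safety population. Placebo subjects were pooled.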

In the case of `Cc1nn(Cc2ccc(Br)cc2)c(C)c1NC(=O)CSc1ccccc1` [KM-819], the “Abdominal discomfort, number of subjects (%)” value (from here on “Abdominal discomfort … (%)”) (30 mg QD 7 days, young) is reported as 0, the “Abdominal pain, number of subjects (%)” value (30 mg QD 7 days, young) is reported as 0 and the “Anxiety, number of subjects (%)” value (30 mg QD 7 days, young) is reported as 0. For the same compound, the “Back pain, number of subjects (%)” value (30 mg QD 7 days, young) was 0, the “Diarrhea, number of subjects (%)” value (30 mg QD 7 days, young) was 0 and the “Dizziness, number of subjects (%)” value (30 mg QD 7 days, young) was 1 (16.7). The “Epistaxis, number of subjects (%)” value (30 mg QD 7 days, young) was 0, the “Erythema of eyelid, number of subjects (%)” value (“Erythema of eyelid … (%)” below) (30 mg QD 7 days, young) was 0 and the “Erythema, number of subjects (%)” value (30 mg QD 7 days, young) was 0. The “Headache, number of subjects (%)” value (30 mg QD 7 days, young) was 2 (33.3), the “Hyperbilirubinemia, number of subjects (%)” value (“Hyperbilirubinemia … (%)” for short) (30 mg QD 7 days, young) was 0 and the “Hyperhidrosis, number of subjects (%)” value (30 mg QD 7 days, young) was 0. The “Hypoesthesia, number of subjects (%)” value (30 mg QD 7 days, young) was 0, the “Insomnia, number of subjects (%)” value (30 mg QD 7 days, young) was 0 and the “Muscle hemorrhage, number of subjects (%)” value (from here on “Muscle hemorrhage … (%)”) (30 mg QD 7 days, young) was 0. The “Musculoskeletal stiffness, number of subjects (%)” value (“Musculoskeletal stiffness … (%)” for short) (30 mg QD 7 days, young) was 0, the “Nausea, number of subjects (%)” value (30 mg QD 7 days, young) was 2 (33.3) and the “Neck pain, number of subjects (%)” value (30 mg QD 7 days, young) was 0. For the same compound, the “Oropharyngeal pain, number of subjects (%)” value (“Oropharyngeal pain … (%)” below) (30 mg QD 7 days, young) was 0, the “Subjects with any TEAEs, number of subjects (%)” value (“Subjects with any TEAEs … (%)” below) (30 mg QD 7 days, young) was 2 (33.3) and the “Vomiting, number of subjects (%)” value (30 mg QD 7 days, young) was 2 (33.3). For the same compound, the “Abdominal discomfort … (%)” value (100 mg QD 7 days, young) was 0, the “Abdominal pain, number of subjects (%)” value (100 mg QD 7 days, young) was 0 and the “Anxiety, number of subjects (%)” value (100 mg QD 7 days, young) was 0. For the same compound, the “Back pain, number of subjects (%)” value (100 mg QD 7 days, young) was 2 (33.3), the “Diarrhea, number of subjects (%)” value (100 mg QD 7 days, young) was 0 and the “Dizziness, number of subjects (%)” value (100 mg QD 7 days, young) was 1 (16.7). The “Epistaxis, number of subjects (%)” value (100 mg QD 7 days, young) was 0, the “Erythema of eyelid … (%)” value (100 mg QD 7 days, young) was 0 and the “Erythema, number of subjects (%)” value (100 mg QD 7 days, young) was 0. The “Headache, number of subjects (%)” value (100 mg QD 7 days, young) was 1 (16.7), the “Hyperbilirubinemia … (%)” value (100 mg QD 7 days, young) was 0 and the “Hyperhidrosis, number of subjects (%)” value (100 mg QD 7 days, young) was 0. The “Hypoesthesia, number of subjects (%)” value (100 mg QD 7 days, young) was 0, the “Insomnia, number of subjects (%)” value (100 mg QD 7 days, young) was 0 and the “Muscle hemorrhage … (%)” value (100 mg QD 7 days, young) was 0. For the same compound, the “Musculoskeletal stiffness … (%)” value (100 mg QD 7 days, young) was 0, the “Nausea, number of subjects (%)” value (100 mg QD 7 days, young) was 1 (16.7) and the “Neck pain, number of subjects (%)” value (100 mg QD 7 days, young) was 0. For the same compound, the “Oropharyngeal pain … (%)” value (100 mg QD 7 days, young) was 0, the “Subjects with any TEAEs … (%)” value (100 mg QD 7 days, young) was 4 (66.7) and the “Vomiting, number of subjects (%)” value (100 mg QD 7 days, young) was 0. For the same compound, the “Abdominal discomfort … (%)” value (200 mg QD 7 days, elderly) was 0, the “Abdominal pain, number of subjects (%)” value (200 mg QD 7 days, elderly) was 1 (16.7) and the “Anxiety, number of subjects (%)” value (200 mg QD 7 days, elderly) was 0. The “Back pain, number of subjects (%)” value (200 mg QD 7 days, elderly) was 2 (33.3), the “Diarrhea, number of subjects (%)” value (200 mg QD 7 days, elderly) was 1 (16.7) and the “Dizziness, number of subjects (%)” value (200 mg QD 7 days, elderly) was 0. The “Epistaxis, number of subjects (%)” value (200 mg QD 7 days, elderly) was 0, the “Erythema of eyelid … (%)” value (200 mg QD 7 days, elderly) was 0 and the “Erythema, number of subjects (%)” value (200 mg QD 7 days, elderly) was 0. The “Headache, number of subjects (%)” value (200 mg QD 7 days, elderly) was 1 (16.7), the “Hyperbilirubinemia … (%)” value (200 mg QD 7 days, elderly) was 0 and the “Hyperhidrosis, number of subjects (%)” value (200 mg QD 7 days, elderly) was 0. For the same compound, the “Hypoesthesia, number of subjects (%)” value (200 mg QD 7 days, elderly) was 0, the “Insomnia, number of subjects (%)” value (200 mg QD 7 days, elderly) was 1 (16.7) and the “Muscle hemorrhage … (%)” value (200 mg QD 7 days, elderly) was 1 (16.7). The “Musculoskeletal stiffness … (%)” value (200 mg QD 7 days, elderly) was 0, the “Nausea, number of subjects (%)” value (200 mg QD 7 days, elderly) was 0 and the “Neck pain, number of subjects (%)” value (200 mg QD 7 days, elderly) was 1 (16.7). The “Oropharyngeal pain … (%)” value (200 mg QD 7 days, elderly) was 0, the “Subjects with any TEAEs … (%)” value (200 mg QD 7 days, elderly) was 3 (50.0) and the “Vomiting, number of subjects (%)” value (200 mg QD 7 days, elderly) was 0. For the same compound, the “Abdominal discomfort … (%)” value (200 mg QD 7 days, young) was 1 (16.7), the “Abdominal pain, number of subjects (%)” value (200 mg QD 7 days, young) was 0 and the “Anxiety, number of subjects (%)” value (200 mg QD 7 days, young) was 0. For the same compound, the “Back pain, number of subjects (%)” value (200 mg QD 7 days, young) was 1 (16.7), the “Diarrhea, number of subjects (%)” value (200 mg QD 7 days, young) was 0 and the “Dizziness, number of subjects (%)” value (200 mg QD 7 days, young) was 2 (33.3). For the same compound, the “Epistaxis, number of subjects (%)” value (200 mg QD 7 days, young) was 0, the “Erythema of eyelid … (%)” value (200 mg QD 7 days, young) was 0 and the “Erythema, number of subjects (%)” value (200 mg QD 7 days, young) was 0. For the same compound, the “Headache, number of subjects (%)” value (200 mg QD 7 days, young) was 5 (83.3), the “Hyperbilirubinemia … (%)” value (200 mg QD 7 days, young) was 1 (16.7) and the “Hyperhidrosis, number of subjects (%)” value (200 mg QD 7 days, young) was 0. The “Hypoesthesia, number of subjects (%)” value (200 mg QD 7 days, young) was 2 (33.3), the “Insomnia, number of subjects (%)” value (200 mg QD 7 days, young) was 0 and the “Muscle hemorrhage … (%)” value (200 mg QD 7 days, young) was 0.
